Activity calls are given as the source filed them. The calls are words filed in the database; no cut-off is given here.
Legend:
[1] = Half life in human liver microsomes; type: ADME, Microsome
[2] = target: Tyrosine-protein kinase ABL1 (Homo sapiens, UniProt P00519); test: Inhibition of ABL1 at 1 uM
[3] = target: RAC-beta serine/threonine-protein kinase (Homo sapiens) (UniProt P31751); test: Inhibition of AKT2 at 1 uM
[4] = target: Aurora kinase A (Homo sapiens) (UniProt O14965); test: Inhibition of AURKA at 1 uM
[5] = target: Aurora kinase B (Homo sapiens) (UniProt Q96GD4); test: Inhibition of AURKB at 1 uM
[6] = target: Cyclin-dependent kinase 1/cyclin B (Homo sapiens) (UniProt P06493+P14635+Q8WWL7+O95067); test: Inhibition of CDK1/cyclin B at 1 uM; type: protein-complex assay
[7] = target: Cyclin-dependent kinase 2/cyclin A (Homo sapiens) (UniProt P24941+P20248+P78396); test: Inhibition of CDK2/cyclin A at 1 uM; type: protein-complex assay
[8] = target: Serine/threonine-protein kinase Chk1 (Homo sapiens) (UniProt O14757); test: Inhibition of CHEK1 at 1 uM
[9] = target: Ephrin type-A receptor 1 (Homo sapiens) (UniProt P21709); test: Inhibition of EPHA1 at 1 uM
[10] = target: Tyrosine-protein kinase Fes/Fps (Homo sapiens) (UniProt P07332); test: Inhibition of FES at 1 uM
[11] = target: Fibroblast growth factor receptor 2 (Homo sapiens) (UniProt P21802); test: Inhibition of FGFR2 at 1 uM
[12] = target: Vascular endothelial growth factor receptor 1 (Homo sapiens) (UniProt P17948); test: Inhibition of FLT1 at 1 uM
[13] = target: Vascular endothelial growth factor receptor 3 (Homo sapiens) (UniProt P35916); test: Inhibition of FLT4 at 1 uM
[14] = target: Glycogen synthase kinase-3 alpha (Homo sapiens) (UniProt P49840); test: Inhibition of GSK3A at 1 uM
[15] = target: Tyrosine-protein kinase JAK2 (Homo sapiens) (UniProt O60674); test: Inhibition of JAK2 at 1 uM
[16] = target: Vascular endothelial growth factor receptor 2 (Homo sapiens) (UniProt P35968); test: Inhibition of KDR at 1 uM
[17] = target: Tyrosine-protein kinase Lck (Homo sapiens, UniProt P06239); test: Inhibition of LCK at 1 uM
[18] = Inhibition of MAP3K at 1 uM
[19] = target: Mitogen-activated protein kinase 1 (Homo sapiens) (UniProt P28482); test: Inhibition of MAPK1 at 1 uM
[20] = target: Mitogen-activated protein kinase 3 (Homo sapiens) (UniProt P27361); test: Inhibition of MAPK3 at 1 uM
[21] = target: MAP kinase-activated protein kinase 2 (Homo sapiens) (UniProt P49137); test: Inhibition of MAPKAPK2 at 1 uM
[22] = target: Hepatocyte growth factor receptor (Homo sapiens) (UniProt P08581); test: Inhibition of MET at 1 uM
[23] = target: High affinity nerve growth factor receptor (Homo sapiens) (UniProt P04629); test: Inhibition of NTRK1 at 1 uM
[24] = target: Platelet-derived growth factor receptor beta (Homo sapiens) (UniProt P09619); test: Inhibition of PDGFRB at 1 uM
[25] = target: Serine/threonine-protein kinase pim-1 (Homo sapiens) (UniProt P11309); test: Inhibition of PIM1 at 1 uM
[26] = Inhibition of PRKA at 1 uM
[27] = target: Protein kinase C beta type (Homo sapiens) (UniProt P05771); test: Inhibition of PRKCB1 at 1 uM
[28] = target: Protein kinase C beta type (Homo sapiens) (UniProt P05771); test: Inhibition of PRKCB2 at 1 uM
[29] = target: Protein kinase C gamma type (Homo sapiens) (UniProt P05129); test: Inhibition of PRKCG at 1 uM
[30] = target: Proto-oncogene tyrosine-protein kinase receptor Ret (Homo sapiens, UniProt P07949); test: Inhibition of RET at 1 uM
[31] = target: Rho-associated protein kinase 1 (Homo sapiens) (UniProt Q13464); test: Inhibition of ROCK1 at 1 uM
[32] = Inhibition of RPS6K at 1 uM
[33] = target: Ribosomal protein S6 kinase beta-1 (Homo sapiens) (UniProt P23443); test: Inhibition of RPS6B1 at 1 uM
[34] = target: Serine/threonine-protein kinase Sgk1 (Homo sapiens) (UniProt O00141); test: Inhibition of SGK at 1 uM
[35] = target: Tyrosine-protein kinase ZAP-70 (Homo sapiens) (UniProt P43403); test: Inhibition of ZAP70 at 1 uM
[36] = target: T1, Mitogen-activated protein kinase 14 (Homo sapiens, UniProt Q16539); test: Inhibition of MAPK14
[37] = test system: Serine/threonine-protein kinase B-raf (Homo sapiens), P15056 [V600E]; test: Inhibition of BRAF V600E mutant in human A375 cells assessed as reduction of ERK phosphorylation; type: cell-based; conditions: A-375
[38] = Oral bioavailability in nude mouse at 10 mg/kg; type: ADME, organism-based; conditions: in vivo, read-out: Activity
[39] = Clearance in nude mouse; type: ADME, organism-based; conditions: in vivo
[40] = Volume of distribution at steady state in nude mouse; type: ADME, organism-based; conditions: in vivo, read-out: Vdss
[41] = Drug level in tumor tissue of human A375 cells xenografted nude mouse at 25 mg/kg, po after 6 hrs; type: ADME, organism-based, Neoplasm, A-375; parameters: dose 25 mg/kg, route oral; conditions: read-out: Drug uptake
[42] = test system: Mus musculus; test: Inhibition of BRAF-mediated ERK phosphorylation in human A375 cells xenografted nude mouse at 10 mg/kg, po QD; type: functional, organism-based; parameters: dose 10 mg/kg; conditions: A-375
Method in brief: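 Nude mice bearing A375 xenografts received an oral 10 mg/kg dose once daily. Tumours were taken from treated and untreated animals 6 h after the first dose, and ERK phosphorylation in tumour tissue was measured.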

[43] = test system: Mus musculus; test: Toxicity in human A375 cells xenografted nude mouse; type: organism-based, A-375; conditions: in vivo
[44] = target: Epidermal growth factor receptor (Homo sapiens, UniProt P00533); conditions: 1 uM
[45] = target: T1, Mitogen-activated protein kinase 14; conditions: 1 uM
[46] = target: Proto-oncogene tyrosine-protein kinase Src (Homo sapiens) (UniProt P12931); conditions: 1 uM
[47] = target: Tyrosine-protein kinase Yes (Homo sapiens, UniProt P07947); conditions: 1 uM
[48] = target: 3-phosphoinositide-dependent protein kinase 1 (Homo sapiens) (UniProt O15530); test: Inhibition of PDK1 at 1 uM
[49] = target: Focal adhesion kinase 1 (PTK2) (Homo sapiens) (UniProt Q05397); test: Inhibition of PTK2 at 1 uM
[50] = target: Protein kinase C alpha (Homo sapiens) (UniProt P17252); test: Inhibition of PRKCA at 1 uM

CN1C[C@@H]2C[C@H]1CN2c1cc(F)c(-c2ccnc3c(-c4cccc5[nH]ncc45)c(-c4ccncc4)nn23)c(F)c1
half-life [1]: > 30 min | inhibition [2]: 70% | inhibition [3]: 9% | inhibition [4]: 7% | inhibition [5]: 0% | inhibition [6]: 0% | inhibition [7]: 4% | inhibition [8]: 0% | inhibition [9]: 84% | inhibition [10]: 21% | inhibition [11]: 66% | inhibition [12]: 14% | inhibition [13]: 17% | inhibition [14]: 34% | inhibition [15]: -6% | inhibition [16]: 39% | inhibition [17]: 73% | inhibition [18]: 4% | inhibition [19]: 6% | inhibition [20]: 5% | inhibition [21]: -1% | inhibition [22]: 66% | inhibition [23]: 25% | inhibition [24]: 9% | inhibition [25]: 5% | inhibition [26]: 18% | inhibition [27]: 39% | inhibition [28]: 51% | inhibition [29]: 15% | inhibition [30]: 84% | inhibition [31]: 3% | inhibition [32]: 14% | inhibition [33]: 5% | inhibition [34]: 8% | inhibition [35]: 4% | IC50 [36]: 145 nM | inhibition [37]: Active | bioavailability [38]: 54% | clearance [39]: 23 mL/min/kg | Vd [40]: 4.7 L/kg | concentration at 6 h [41]: 6.6 µM | inhibition [42]: Active | Activity [43]: Non-toxic | inhibition [44]: 77% | inhibition [45]: 81% | inhibition [46]: 77% | inhibition [47]: 68% | inhibition [48]: 3% | inhibition [49]: 15% | inhibition [50]: 9%

From ChEMBL document CHEMBL1275379, “Indazolylpyrazolopyrimidine as highly potent B-Raf inhibitors with in vivo activity” (J Med Chem, 2010)
